The record followed here is ChEMBL document CHEMBL1145937, “Optimization of the pharmacophore model for 5-HT7R antagonism. Design and synthesis of new naphtholactam and naphthosultam derivatives” (J Med Chem, 2003).

Each structure is given as a SMILES string.

T1 sequence (P34969 whole entry): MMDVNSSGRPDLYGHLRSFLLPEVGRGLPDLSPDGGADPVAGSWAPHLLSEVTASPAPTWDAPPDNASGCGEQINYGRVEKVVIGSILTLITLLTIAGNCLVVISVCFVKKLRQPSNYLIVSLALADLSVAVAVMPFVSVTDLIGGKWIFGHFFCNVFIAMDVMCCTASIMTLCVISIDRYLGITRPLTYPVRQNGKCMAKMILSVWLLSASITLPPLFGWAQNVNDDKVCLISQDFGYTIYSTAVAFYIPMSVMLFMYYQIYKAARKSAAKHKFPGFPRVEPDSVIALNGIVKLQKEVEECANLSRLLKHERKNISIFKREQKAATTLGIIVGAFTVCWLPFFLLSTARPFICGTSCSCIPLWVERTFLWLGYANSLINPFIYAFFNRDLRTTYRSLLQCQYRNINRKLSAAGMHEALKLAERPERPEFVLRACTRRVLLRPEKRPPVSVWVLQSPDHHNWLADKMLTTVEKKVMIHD

One experiment addresses T1, 5-hydroxytryptamine receptor 7 (Homo sapiens, UniProt P34969). Briefly: Non-selective inhibitory activity was determined against 5-hydroxytryptamine 7 receptor.
By Ki is commonly meant a measure of affinity in units of concentration, obtained from inhibition or displacement. As to `CCC(CO)NC(=O)[C@@H]1C=C2c3cccc4c3c(cn4C)C[C@H]2N(C)C1` (single isomer, unassigned) [METHYSERGIDE], affinity was put at a Ki of 12.6 nM.

The molecule `Cc1nc2sccn2c(=O)c1CCN1CCC(=C(c2ccc(F)cc2)c2ccc(F)cc2)CC1` [RITANSERIN] showed an inhibition constant Ki of 15.8 nM.

`CN1CCC(=C2c3ccccc3C=Cc3ccccc32)CC1` [CYPROHEPTADINE] showed a Ki of 50.1 nM.

For the molecule `CC(C)(C)[C@@]1(O)CCN2C[C@@H]3c4ccccc4CCc4cccc(c43)[C@H]2C1`, affinity was put at a Ki of 63.1 nM.

`CCN(CC)C(=O)[C@@H]1C=C2c3cccc4[nH]c(Br)c(c34)C[C@H]2N(C)C1` gave a Ki of 10 nM.

Take `CN1C[C@@H](NS(=O)(=O)N(C)C)C[C@@H]2c3cccc4c3c(cn4C)C[C@H]21` [MESULERGINE]: the affinity, expressed as Ki, was 7.94 nM.

Another experiment deals with T1, 5-hydroxytryptamine receptor 7. Nature of the experiment: Binding affinity towards cloned human 5-hydroxytryptamine 7 receptor was determined in HEK293 cells using [3H]5-CT as radioligand. In kind it is cell-based.
In turn, `CC1CCN(CC[C@@H]2CCCCN2S(=O)(=O)c2cccc3ccccc23)CC1` showed a Ki of 15.8 nM.

`CC1CCN(CC[C@@H](C)N(C)S(=O)(=O)c2cccc3ccccc23)CC1`: the Ki is 31.6 nM.

Take `C[C@H]1CCCN(CC[C@H](C)N(C)S(=O)(=O)c2cccc3ccccc23)C1`: the Ki was 100000 nM.

Take `CC1CCN(CC[C@@H]2CCCN2S(=O)(=O)c2ccc(Cl)c(Cl)c2)CC1`: the Ki is 3.98 nM.

`CC1CCN(CC[C@@H]2CCCN2S(=O)(=O)c2cccc3ccccc23)CC1` gave a Ki of 10 nM.

Turning to `COc1cccc(S(=O)(=O)N2CCC[C@H]2CCN2CCC(C)CC2)c1`, the affinity corresponds to a Ki of 10 nM.

`C[C@@H]1CCCN(CC[C@H](C)N(C)S(=O)(=O)c2cccc3ccccc23)C1` gave a Ki of 1580 nM.

In the case of `C[C@H]1CCCN(CC[C@@H](C)N(C)S(=O)(=O)c2cccc3ccccc23)C1`, the Ki was 631 nM.

Turning to `CC1CCN(CC[C@@H]2CCCN2S(=O)(=O)c2cccc(Br)c2)CC1`, the Ki was 2 nM.

The target of a further experiment is T2, 5-hydroxytryptamine receptor 7 (Rattus norvegicus, UniProt P32305). Nature of the experiment: Binding affinity towards cloned rat 5-hydroxytryptamine 7 receptor was determined using [3H]5-HT as radioligand.
T2 sequence (P32305 whole entry): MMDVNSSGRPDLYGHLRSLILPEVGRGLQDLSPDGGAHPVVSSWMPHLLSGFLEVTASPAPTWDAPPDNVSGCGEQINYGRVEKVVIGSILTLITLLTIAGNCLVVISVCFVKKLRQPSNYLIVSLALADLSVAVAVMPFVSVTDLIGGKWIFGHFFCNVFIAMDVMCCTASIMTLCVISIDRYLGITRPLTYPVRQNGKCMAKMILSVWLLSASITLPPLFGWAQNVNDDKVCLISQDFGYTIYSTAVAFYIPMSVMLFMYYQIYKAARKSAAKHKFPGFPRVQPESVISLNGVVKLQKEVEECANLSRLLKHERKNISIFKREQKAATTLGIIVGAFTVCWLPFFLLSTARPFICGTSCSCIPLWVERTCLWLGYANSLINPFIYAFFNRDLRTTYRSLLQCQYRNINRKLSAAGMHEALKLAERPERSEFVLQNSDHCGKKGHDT
`COc1cccc(OC)c1-c1cccc2c1-c1cccc3c1[C@@H](C2)N(C)CC3` had a Ki of 12.6 nM.

In the case of `Cc1cccc(O)c1-c1cccc2c1-c1cccc3c1[C@@H](C2)N(C)CC3`, the affinity, expressed as Ki, was 25.1 nM.

For `Cc1cccc(C#N)c1-c1cccc2c1-c1cccc3c1[C@@H](C2)N(C)CC3`, affinity was put at a Ki of 3.98 nM.

The next experiment concerns the target T1, 5-hydroxytryptamine receptor 7. Briefly: Binding affinity towards human recombinant 5-hydroxytryptamine 7 receptor was determined using [3H]5-CT as radioligand.
As for `O=C1Nc2cccc3c2C1(CCCCN1CCN(C2CCCCC2)CC1)CCC3` (stereo not drawn), the Ki was 100000 nM.

A further experiment concerns the target T2, 5-hydroxytryptamine receptor 7. Briefly: Binding affinity towards 5-hydroxytryptamine receptor 7 on rat hypothalamus membranes using [3H]5-CT as radioligand. Format: tissue-based, Membrane. The procedure, abridged: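 Rat hypothalamus homogenized in ice-cold 50 mM Tris-HCl pH 7.4, spun at 48 000g, washed and preincubated at 37 °C for 10 min. Membranes were resuspended in Tris buffer with 4 mM CaCl2, 1 mg/mL ascorbic acid, 0.01 mM pargyline and 3 μM pindolol, then incubated 120 min at 23 °C with 0.5 nM [3H]-5-CT. Nonspecific binding was set by 10 μM 5-HT. GF/C filtration, scintillation counting. Ki from IC50 via Cheng–Prusoff; 2–4 assays in triplicate.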
Molecule `O=C1c2cccc3cccc(c23)N1CCCCN1CCN(c2ccccc2)CC1` showed a Ki of 631 nM.

On to `CC1CCN(CCCCCCN2c3cccc4cccc(c34)S2(=O)=O)CC1`, for which the Ki is over 10000 nM.

Regarding `O=C1c2cccc3cccc(c23)N1CCCCCN1CCN(C2CCCCC2)CC1`, the inhibition constant (Ki) was over 10000 nM.

Take `O=S1(=O)c2cccc3cccc(c23)N1CCCCCN1CCC(C2CCCCC2)CC1`: the Ki is over 10000 nM.

In turn, `O=C1c2cccc3cccc(c23)N1CCCCN1CC=C(c2ccccc2)CC1` had a Ki of over 1000 nM.

In turn, `CC1CCN(CCC2CCCN2S(=O)(=O)c2cccc(O)c2)CC1` (single isomer, unassigned) gave a Ki of 31.6 nM.

Turning to `CN1CCN(CCCCN2C(=O)c3cccc4cccc2c34)CC1`, the Ki was over 10000 nM.

Regarding `CC1CCN(CCCCN2C(=O)c3cccc4cccc2c34)CC1`, the Ki is over 1000 nM.

Regarding `O=C1c2cccc3cccc(c23)N1CN1CCN(c2ccccc2)CC1`, the Ki is over 10000 nM.

`COc1ccccc1N1CCN(CCCCCCN2C(=O)c3cccc4cccc2c34)CC1` had a Ki of over 1000 nM.

On to `O=S1(=O)c2cccc3cccc(c23)N1CCCCN1CCCCC1`, for which the Ki was over 10000 nM.

On to `O=C1c2cccc3cccc(c23)N1CCCCN1CCN(C2CCCCC2)CC1`, for which the Ki was over 10000 nM.

As for `O=S1(=O)c2cccc3cccc(c23)N1CCCCCCN1CCN(c2ccccc2)CC1`, the Ki is over 1000 nM.

Regarding `COc1ccccc1N1CCN(CCCN2C(=O)c3cccc4cccc2c34)CC1`, the Ki was 398 nM.

Consider `O=S1(=O)c2cccc3cccc(c23)N1CCCCN1CCN(c2ccccc2)CC1`, for which the affinity, expressed as Ki, was 1000 nM.

On to `Cc1cccc(S(=O)(=O)N(C)[C@H](C)CCN2CCC(C)CC2)c1` [SB-258719], for which the Ki was 79.4 nM.

`CC1CCN(CCCCCN2c3cccc4cccc(c34)S2(=O)=O)CC1` gave an inhibitory constant (Ki) of over 10000 nM.

`O=C1c2cccc3cccc(c23)N1CCCCCN1CC=C(c2ccccc2)CC1` gave a Ki of over 1000 nM.

With `O=C1Nc2cccc3c2C1(CCCCN1CC=C(c2ccccc2)CC1)CCC3` (stereo not drawn), the Ki was 50.1 nM.

In the case of `COc1ccccc1N1CCN(CN2C(=O)c3cccc4cccc2c34)CC1`, the Ki is over 10000 nM.

`O=C1c2cccc3cccc(c23)N1CCCCN1CCC(C2CCCCC2)CC1` had an inhibition constant Ki of over 1000 nM.

With `O=C1c2cccc3cccc(c23)N1CCCCN1CCC(c2ccccc2)CC1`, the inhibition constant (Ki) was over 1000 nM.

`Cn1ccnc1SCCCCN1C(=O)c2cccc3cccc1c23` gave a Ki of over 10000 nM.

On to `O=C1c2cccc3cccc(c23)N1CCCCN1CCCCC1`, for which the Ki is over 10000 nM.

The molecule `CC(C)C1CCN(CCCCCN2C(=O)c3cccc4cccc2c34)CC1` showed a Ki of over 1000 nM.

`CN1CCN(CCCCN2c3cccc4cccc(c34)S2(=O)=O)CC1`: the Ki was over 10000 nM.

The molecule `CC1CCN(CCCCN2c3cccc4cccc(c34)S2(=O)=O)CC1` had a Ki of over 10000 nM.

On to `O=C1c2cccc3cccc(c23)N1CCCCCCN1CCN(c2ccccc2)CC1`, for which the Ki is over 1000 nM.

`O=C1c2cccc3cccc(c23)N1CCCN1CCN(c2ccccc2)CC1`: the Ki is over 10000 nM.
